Experiments:
[1] = tested on: RAW264.7; experiment: Cytotoxicity against mouse RAW264.7 cells assessed as cell viability by propidium iodide staining based FACS-flow cytometry
Outline: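 RAW264.7 macrophages were grown in DMEM with heat-inactivated 10% FBS, penicillin and streptomycin at 37 °C under 5% CO₂. Viability was assessed by propidium iodide nuclear staining at 1 µg/ml, followed by flow cytometry. PI-stained cells were counted as dead.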

[2] = molecular target: T1, Prostaglandin G/H synthase 2 (Homo sapiens) (UniProt P35354); conditions: at 100 nM;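 further: recombinant enzyme with arachidonic acid substrate, compound preincubated 10 min before substrate, product read by EIA after 2 min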
T1 sequence (whole entry): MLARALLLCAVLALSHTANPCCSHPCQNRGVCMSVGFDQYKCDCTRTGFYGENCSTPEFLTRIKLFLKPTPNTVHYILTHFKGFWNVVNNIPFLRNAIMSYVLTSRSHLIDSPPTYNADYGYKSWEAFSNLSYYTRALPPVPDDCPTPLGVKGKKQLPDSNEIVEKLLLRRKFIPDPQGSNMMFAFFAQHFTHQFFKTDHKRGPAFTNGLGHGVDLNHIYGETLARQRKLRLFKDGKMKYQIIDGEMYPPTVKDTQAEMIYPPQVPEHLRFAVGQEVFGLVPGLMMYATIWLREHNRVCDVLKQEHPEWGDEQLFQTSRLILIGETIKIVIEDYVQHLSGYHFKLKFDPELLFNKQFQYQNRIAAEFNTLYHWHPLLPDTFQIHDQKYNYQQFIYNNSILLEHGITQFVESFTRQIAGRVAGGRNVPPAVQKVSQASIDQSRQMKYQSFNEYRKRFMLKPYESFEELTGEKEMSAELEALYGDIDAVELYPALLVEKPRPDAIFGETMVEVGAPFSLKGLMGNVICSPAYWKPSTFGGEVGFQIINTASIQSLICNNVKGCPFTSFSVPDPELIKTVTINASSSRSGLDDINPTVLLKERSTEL

[3] = tested on: RAW264.7; experiment: Inhibition of LPS-induced NO production in mouse RAW264.7 cells after 24 hrs by Griess assay; assay type: functional, cell-based; conditions: RAW264.7, 24 h
Outline: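 RAW264.7 macrophages were grown in DMEM with heat-inactivated 10% FBS, penicillin and streptomycin at 37 °C under 5% CO₂. Cells were stimulated with LPS for 24 h with or without compound. Culture medium was mixed with an equal volume of 0.05% sulfanilamide and 0.05% N-(1-naphthyl)ethylenediamine, and absorbance was read at 540 nm. Nitrite was quantified against a sodium nitrite standard curve.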

Row | SMILES | IC50 [1] | inhibition [2] | IC50 [3]
1 | C=CCn1cc(-c2cc(CCC)ccc2O)nn1 | > 50 µM | 22% | > 50 µM
2 | C=CCc1ccc(OC(=O)N(C)Cc2ccccc2)c(-c2ccc(OC)c(CC=C)c2)c1 | 44 µM | 63% | 33 µM
3 | C=CCc1ccc(O)c(-c2ccc(OC)c(CCCO)c2)c1 | 53 µM | – | 41 µM
4 | CCCc1cc(-c2cc(Br)ccc2O)no1 | 63 µM | 35% | 63 µM
5 | CCCc1ccc(O)c(-c2cn(CC3CCC3)nn2)c1 | > 50 µM | 33% | 33 µM
6 | COc1ccc(-c2cc(CC=C(C)C)ccc2O)cc1CC=C(C)C | 15 µM | 41% | 13 µM
7 | C=CCc1ccc(OCC=C(C)C)c(-c2ccc(OC)c(CC=C)c2)c1 | > 100 µM | 44% | > 100 µM
8 | C=CCNC(=O)Oc1ccc(CC=C)cc1-c1ccc(OC)c(CC=C)c1 | > 100 µM | 48% | > 100 µM
9 | Cc1ccc(-c2cc(C(F)(F)F)nn2-c2ccc(S(N)(=O)=O)cc2)cc1 [CELECOXIB] | 11.1 µM | – | 12.1 µM
10 | CCCc1ccc(O)c(-c2ccc(OC)c(CCC)c2)c1 | 13 µM | 46% | 11 µM
11 | C=CCc1cc(Br)c(O)c(-c2ccc(OC)c(CC=C)c2)c1 | 33 µM | 52% | 28 µM
12 | C=CCc1ccc(OC(C)=O)c(-c2ccc(OC)c(CC=C)c2)c1 | 29 µM | 39% | 24 µM
13 | C=CCc1cc(Cl)c(O)c(-c2ccc(OC)c(CC=C)c2)c1 | 81 µM | – | 40 µM
14 | C=CCc1ccc(O)c(-c2cc(CCC)on2)c1 | 81 µM | 39% | 61 µM
15 | C=CCc1ccc(OC(C)C)c(-c2ccc(OC)c(CC=C)c2)c1 | > 100 µM | 23% | 78 µM
16 | C=CCc1ccc(O)c(-c2ccc(OC)c(CC=C)c2)c1 [METHYLHONOKIOL] | 27 µM | 57% | 18 µM
17 | COc1ccc(-c2cc(CC3CO3)ccc2O)cc1CC1CO1 (configuration not stated) | 64 µM | 58% | 24 µM
18 | C=CCc1ccc(OC(=O)NCc2ccccc2)c(-c2ccc(OC)c(CC=C)c2)c1 | > 100 µM | 65% | > 100 µM
19 | C=CCc1ccc(OC)c(-c2ccc(OC)c(CC=C)c2)c1 | > 100 µM | 46% | 40 µM
20 | C=CCc1ccc(O)c(-c2cc(CO)on2)c1 | > 50 µM | 38% | 36 µM

Reference: ChEMBL document CHEMBL2016503, “Design and synthesis of 4-O-methylhonokiol analogs as inhibitors of cyclooxygenase-2 (COX-2) and PGF₁ production” (Bioorg Med Chem, 2012)
